From ChEMBL document CHEMBL4004861, “Novel 2,3-disubstituted quinazoline-4(3H)-one molecules derived from amino acid linked sulphonamide as a potent malarial antifolates for DHFR inhibition” (Eur J Med Chem, 2017) come the findings set out here.

Structures are written as SMILES. ≈ marks a conversion by molar mass, not a printed value.

For data set [1], the system named is Plasmodium falciparum. The data set is described as follows: Antimalarial activity against Plasmodium falciparum. The data set is classed as functional. In outline:
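Drug stocks diluted in complete medium (RPMI 1640 plus 10% human serum) over seven dilutions, 0.0001 up to 100 mg/mL as printed. Reference antimalarials run as positive controls in every experiment. Percent inhibition at each concentration was calculated against untreated control to give IC50.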

The subject of data set [2] is Plasmodium falciparum. The data set is described as follows: Antimalarial activity against Plasmodium falciparum assessed as reduction in parasitic LDH activity by Malstat reagent based spectrophotometric method. The data set is classed as functional. In outline:
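Parasite lactate dehydrogenase (Malstat) read spectrophotometrically at 650 nm. Compounds were in RPMI 1640 with 10% human serum, seven dilutions.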

Data set [3] relates to Plasmodium falciparum. The data set is described as follows: Antimalarial activity against Plasmodium falciparum infected in RBC after 5 days by MTT assay. Format: functional. In outline:
(§1)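 MTT reduction, run in parallel on infected and on normal uninfected RBC cultures and read at 565 and 690 nm. Compounds were in RPMI 1640 with 10% human serum, seven dilutions. Drug-free, parasite-free RBC cultures were set as maximum activity, with untreated, uninfected and cell-free controls. EC50 (parasite) and CC50 (RBC) were derived, and SI = CC50/EC50.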

Data set [4] can be described thus: Selectivity index, ratio of CC50 for RBC (unknown origin) to EC50 for Plasmodium falciparum infected in RBC. In outline: as §1
The next data set deals with T1, Dihydrofolate reductase (Bos taurus, UniProt P00376).
T1 sequence (P00376 whole entry): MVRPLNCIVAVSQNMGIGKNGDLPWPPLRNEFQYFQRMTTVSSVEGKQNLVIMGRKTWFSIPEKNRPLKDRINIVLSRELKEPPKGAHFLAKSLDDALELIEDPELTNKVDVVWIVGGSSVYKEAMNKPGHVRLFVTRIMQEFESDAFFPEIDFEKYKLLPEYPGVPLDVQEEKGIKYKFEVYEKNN
The data set can be described thus: Inhibition of bovine liver DHFR using FH2 as substrate preincubated for 2 mins followed by substrate addition in presence of NADPH.

The subject of the next data set is Vero. The data set is described as follows: Cytotoxicity against African green monkey Vero cells assessed as reduction in cell viability up to 15 ug/ml after 72 hrs by MTT assay. Format: cell-based. The following applies: chlorocebus sabaeus. In outline: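 Vero cells were exposed to compounds for 72 h at 37 °C, with MTT conversion to formazan read at 540 nm. Viability was calculated relative to cells treated with 0.1% DMSO medium. Triplicate treatments; IC50 derived. Cells were tested up to 15 µg/mL.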

The nature of data set [5]: Selectivity index, ratio of IC50 for African green monkey Vero cells to IC50 for bovine liver DHFR. In outline: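 Bovine liver DHFR (0.02 units) in 50 mM Tris-HCl pH 7.4 with 50 µM NADPH, compounds in DMSO at final 10⁻¹¹–10⁻⁵ M, total volume 2.0 ml. Mixture held 2 min at room temperature, then started with 25 µM FH2, and ΔA/min at 340 nm recorded. […] SI = Vero IC50 / DHFR IC50, triplicate averages.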

For the compound `CC(C)CC(NS(=O)(=O)c1ccc(N)cc1)c1nc2ccccc2c(=O)n1-c1cccc(Cl)c1` (stereo not drawn), the values for the IC50 with Plasmodium falciparum [1], in the data set with Plasmodium falciparum [2] and at Dihydrofolate reductase were 0.068 µg/mL (≈ 0.137 µM), 524.8 ppm and 72.4 nM, respectively. Moreover, in the data set with Plasmodium falciparum [3], the EC50 came out at 368.97 ppm. In data set [4], the Ratio CC50/EC50 was 50.6. Further, the Activity result in the data set with Vero is recorded as “Non-Toxic”. In data set [5], the “Ratio IC50” value is recorded as 416.66.

On to `CC(C)CC(NS(=O)(=O)c1ccc(N)cc1)c1nc2ccccc2c(=O)n1-c1ccccc1F` (stereo not drawn), for which the IC50 in the data set with Plasmodium falciparum [1] was 1.01 µg/mL (≈ 2.11 µM).

`CC(C)CC(NS(=O)(=O)c1ccc(N)cc1)c1nc2ccccc2c(=O)n1-c1ccccc1Cl` (stereo not drawn) gave an IC50 in the data set with Plasmodium falciparum [1] of 0.136 µg/mL (≈ 0.274 µM).

`CC(C)CC(NS(=O)(=O)c1ccc(N)cc1)c1nc2ccccc2c(=O)n1-c1ccccc1[N+](=O)[O-]` (stereo not drawn) displayed an IC50 in the data set on Plasmodium falciparum [1] of 0.92 µg/mL (≈ 1.81 µM).

`CC(C)CC(NS(=O)(=O)c1ccc(N)cc1)c1nc2ccccc2c(=O)n1-c1ccccc1Br` (stereo not drawn): the IC50 in the data set on Plasmodium falciparum [1] is 0.068 µg/mL (≈ 0.126 µM); with Plasmodium falciparum [2], 3380 ppm; at Dihydrofolate reductase it was 168 nM. Moreover, the EC50 with Plasmodium falciparum [3] turned out to be 2831 ppm. Moreover, the Ratio CC50/EC50 in data set [4] came out at 20.6. Moreover, in the data set on Vero, the Activity result is given as “Non-Toxic”. Moreover, in data set [5], the “Ratio IC50” value is 164.83.

In turn, `CC(C)CC(NS(=O)(=O)c1ccc(N)cc1)c1nc2ccccc2c(=O)n1-c1ccccc1` (stereo not drawn) showed an IC50 in the data set on Plasmodium falciparum [1] of 0.68 µg/mL (≈ 1.47 µM).

In the data set on Plasmodium falciparum [1], `CC(C)CC(NS(=O)(=O)c1ccc(N)cc1)c1nc2ccccc2c(=O)n1-c1cccc(Br)c1` (stereo not drawn) showed an IC50 of 0.78 µg/mL (≈ 1.44 µM).

Regarding `COc1cc(Cc2cnc(N)nc2N)cc(OC)c1OC` [TRIMETHOPRIM], in the data set with Plasmodium falciparum [1], the IC50 worked out at 0.38 µg/mL (≈ 1.31 µM).

Consider `CC(C)CC(NS(=O)(=O)c1ccc(N)cc1)c1nc2ccccc2c(=O)n1-c1ccc(Cl)cc1` (stereo not drawn), for which the IC50 is 0.068 µg/mL (≈ 0.137 µM) in the data set on Plasmodium falciparum [1], 96.38 ppm with Plasmodium falciparum [2] and 56.3 nM at Dihydrofolate reductase. Further, in the data set with Plasmodium falciparum [3], the EC50 worked out at 115.61 ppm. Also, the Ratio CC50/EC50 in data set [4] worked out at 87.7. In the data set on Vero, the Activity entry was “Non-Toxic”. Besides, the “Ratio IC50” value in data set [5] is 535.71.

Turning to `COc1ccc(-n2c(C(CC(C)C)NS(=O)(=O)c3ccc(N)cc3)nc3ccccc3c2=O)cc1` (stereo not drawn), the IC50 is 0.068 µg/mL (≈ 0.138 µM) in the data set with Plasmodium falciparum [1], 8317 ppm with Plasmodium falciparum [2] and 97.4 nM at Dihydrofolate reductase. In the data set on Plasmodium falciparum [3], the EC50 amounted to 1009 ppm. In addition, in data set [4], the Ratio CC50/EC50 was 19500. For the same compound, the Activity result in the data set with Vero is “Non-Toxic”. For the same compound, the “Ratio IC50” value in data set [5] is given as 312.5.

The compound `CC(C)CC(NS(=O)(=O)c1ccc(N)cc1)c1nc2ccccc2c(=O)n1-c1ccc([N+](=O)[O-])cc1` (stereo not drawn) gave an IC50 in the data set on Plasmodium falciparum [1] of 0.84 µg/mL (≈ 1.65 µM).

In the data set on Plasmodium falciparum [1], `Cc1ccccc1-n1c(C(CC(C)C)NS(=O)(=O)c2ccc(N)cc2)nc2ccccc2c1=O` (stereo not drawn) showed an IC50 of 0.72 µg/mL (≈ 1.51 µM).

In the case of `CC(C)CC(NS(=O)(=O)c1ccc(N)cc1)c1nc2ccccc2c(=O)n1-c1ccc(Br)cc1` (stereo not drawn), the values for the IC50 with Plasmodium falciparum [1], in the data set on Plasmodium falciparum [2] and on Dihydrofolate reductase were 0.068 µg/mL (≈ 0.126 µM), 37240 ppm and 161 nM, respectively. The EC50 with Plasmodium falciparum [3] was found to be 1909 ppm. Further, the Ratio CC50/EC50 in data set [4] worked out at 15.3. Besides, the Activity result in the data set on Vero is reported as “Non-Toxic”. Besides, the “Ratio IC50” value in data set [5] is 172.14.

`CC(C)CC(NS(=O)(=O)c1ccc(N)cc1)c1nc2ccccc2c(=O)n1-c1ccc(F)cc1` (stereo not drawn): the IC50 in the data set on Plasmodium falciparum [1] is 1.12 µg/mL (≈ 2.33 µM).

On to `CC(C)CC(NS(=O)(=O)c1ccc(N)cc1)c1nc2ccccc2c(=O)n1-c1cccc([N+](=O)[O-])c1` (stereo not drawn), for which, in the data set on Plasmodium falciparum [1], the IC50 is 0.78 µg/mL (≈ 1.54 µM).

Take `Cc1cccc(-n2c(C(CC(C)C)NS(=O)(=O)c3ccc(N)cc3)nc3ccccc3c2=O)c1` (stereo not drawn): the IC50 in the data set on Plasmodium falciparum [1] is 1.28 µg/mL (≈ 2.69 µM).

In the data set on Plasmodium falciparum [1], `CCc1nc(N)nc(N)c1-c1ccc(Cl)cc1` [PYRIMETHAMINE] displayed an IC50 of 0.25 µg/mL (≈ 1.01 µM).

The compound `CC(C)CC(NS(=O)(=O)c1ccc(N)cc1)c1nc2ccccc2c(=O)n1Nc1ccccc1` (stereo not drawn) gave an IC50 in the data set on Plasmodium falciparum [1] of 1.05 µg/mL (≈ 2.2 µM).

For `CCN(CC)CCCC(C)Nc1ccnc2cc(Cl)ccc12` (stereo not drawn) [CHLOROQUINE], the EC50 in the data set on Plasmodium falciparum [3] is reported as 28.97 ppm. The IC50 on Dihydrofolate reductase is 31.3 nM.

`COc1cccc(-n2c(C(CC(C)C)NS(=O)(=O)c3ccc(N)cc3)nc3ccccc3c2=O)c1` (stereo not drawn) came in with an IC50 in the data set with Plasmodium falciparum [1] of 0.78 µg/mL (≈ 1.58 µM).

Turning to `COc1ccccc1-n1c(C(CC(C)C)NS(=O)(=O)c2ccc(N)cc2)nc2ccccc2c1=O` (stereo not drawn), the IC50 with Plasmodium falciparum [1] is 0.72 µg/mL (≈ 1.46 µM).

`Cc1ccc(-n2c(C(CC(C)C)NS(=O)(=O)c3ccc(N)cc3)nc3ccccc3c2=O)cc1` (stereo not drawn): the IC50 in the data set with Plasmodium falciparum [1] came to 0.67 µg/mL (≈ 1.41 µM).
